What was measured:
[1] = target: T1, 5-hydroxytryptamine receptor 6 (Homo sapiens, UniProt P50406); assay: Displacement of [3H]LSD from human recombinant 5-HT6 receptor after 120 mins by scintillation counting analysis
Method in brief: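 Cloned human 5-HT6 receptor stably expressed in HEK-293 cells; displacement of [3H]-LSD.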

[2] = target: T2, 5-hydroxytryptamine receptor 1A (Homo sapiens, UniProt P08908); assay: Displacement of [3H]8-OH-DPAT from recombinant human 5-HT1A receptor after 60 mins by scintillation counting analysis
T2 sequence (P08908 whole entry): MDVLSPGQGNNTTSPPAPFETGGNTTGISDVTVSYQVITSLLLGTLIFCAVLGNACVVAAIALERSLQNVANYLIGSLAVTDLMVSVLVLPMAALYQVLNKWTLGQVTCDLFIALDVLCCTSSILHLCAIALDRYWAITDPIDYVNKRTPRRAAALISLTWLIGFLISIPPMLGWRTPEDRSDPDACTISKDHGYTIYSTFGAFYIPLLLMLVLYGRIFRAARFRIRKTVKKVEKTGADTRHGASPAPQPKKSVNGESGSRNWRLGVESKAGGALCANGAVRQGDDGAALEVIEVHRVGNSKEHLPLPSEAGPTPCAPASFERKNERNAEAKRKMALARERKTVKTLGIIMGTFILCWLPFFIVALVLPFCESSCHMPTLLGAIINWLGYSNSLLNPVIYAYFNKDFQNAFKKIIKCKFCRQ
Method in brief: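 Radioligand displacement at cloned human 5-HT1A receptor stably expressed in HEK-293 cells, with [3H]-8-OH-DPAT as the radioligand.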

[3] = target: T3, 5-hydroxytryptamine receptor 2A (Homo sapiens, UniProt P28223); assay: Displacement of [3H]ketanserin from recombinant human 5-HT2A receptor after 60 mins by scintillation counting analysis
T3 sequence (P28223 whole entry): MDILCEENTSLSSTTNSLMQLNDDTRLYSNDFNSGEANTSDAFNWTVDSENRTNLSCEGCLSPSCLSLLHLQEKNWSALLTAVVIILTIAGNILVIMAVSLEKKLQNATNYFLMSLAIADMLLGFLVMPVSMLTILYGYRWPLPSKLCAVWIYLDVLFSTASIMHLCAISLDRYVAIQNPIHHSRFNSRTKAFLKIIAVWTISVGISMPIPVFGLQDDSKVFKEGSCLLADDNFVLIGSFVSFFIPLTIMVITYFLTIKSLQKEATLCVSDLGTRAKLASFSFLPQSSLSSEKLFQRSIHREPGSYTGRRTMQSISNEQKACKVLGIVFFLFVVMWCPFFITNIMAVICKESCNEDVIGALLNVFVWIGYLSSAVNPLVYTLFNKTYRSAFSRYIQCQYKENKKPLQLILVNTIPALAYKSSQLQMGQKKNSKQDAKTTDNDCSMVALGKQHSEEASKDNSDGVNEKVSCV
Method in brief: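 Cloned human 5-HT2A receptor stably expressed in CHO cells; displacement of [3H]-ketanserin.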

HEK293 = assay: Cytotoxicity against HEK293 cells assessed as reduction in cell viability at 1 uM after 72 hrs by MTS assay relative to control; settings: human, hek293, 72 h
[4] = target: T3, 5-hydroxytryptamine receptor 2A; assay: Displacement of [3H]-ketanserin from recombinant human 5HT2A receptor expressed in CHOK1 cells measured after 1 hr by microbeta counting method; type: cell-based
Method in brief: (§1)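 Radioligand displacement on cloned human receptors stably expressed in HEK-293 cells, except 5-HT2A, which was expressed in CHO cells. Radioligands: [3H]-LSD for 5-HT6, [3H]-5-CT for 5-HT7, [3H]-ketanserin for 5-HT2A, [3H]-raclopride for D2.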

[5] = target: T2, 5-hydroxytryptamine receptor 1A; assay: Displacement of [3H]-8-OH-DPAT from recombinant human 5HT1A receptor expressed in HEK293 cells measured after 1 hr by microbeta counting method; type: cell-based
Method in brief: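 Cloned human 5-HT1A receptor stably expressed in HEK-293 cells; displacement of [3H]-8-OH-DPAT.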

[6] = target: 5-hydroxytryptamine receptor 7 (Homo sapiens, UniProt P34969); assay: Displacement of [3H]-5-CT from recombinant human 5HT7b receptor expressed in HEK293 cells measured after 1 hr by microbeta counting method; type: cell-based; method in brief: as §1
Sequence of 5-hydroxytryptamine receptor 7 (P34969 whole entry): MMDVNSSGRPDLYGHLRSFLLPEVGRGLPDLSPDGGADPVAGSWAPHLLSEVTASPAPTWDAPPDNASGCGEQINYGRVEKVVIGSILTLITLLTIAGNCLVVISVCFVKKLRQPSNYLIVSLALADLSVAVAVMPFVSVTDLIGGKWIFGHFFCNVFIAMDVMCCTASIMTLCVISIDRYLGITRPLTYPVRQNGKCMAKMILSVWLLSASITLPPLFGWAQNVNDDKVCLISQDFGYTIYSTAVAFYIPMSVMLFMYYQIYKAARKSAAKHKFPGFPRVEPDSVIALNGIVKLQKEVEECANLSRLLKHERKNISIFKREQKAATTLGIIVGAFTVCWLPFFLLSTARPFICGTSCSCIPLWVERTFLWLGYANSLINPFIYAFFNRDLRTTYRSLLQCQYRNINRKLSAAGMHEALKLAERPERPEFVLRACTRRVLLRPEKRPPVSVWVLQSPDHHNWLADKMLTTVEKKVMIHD

D(2) dopamine receptor = D(2) dopamine receptor (Homo sapiens, UniProt P14416); assay: Displacement of [3H]-raclopride from recombinant human D2LR receptor expressed in HEK293 cells measured after 1 hr by microbeta counting method; type: cell-based; method in brief: as §1
Sequence of D(2) dopamine receptor (P14416 whole entry): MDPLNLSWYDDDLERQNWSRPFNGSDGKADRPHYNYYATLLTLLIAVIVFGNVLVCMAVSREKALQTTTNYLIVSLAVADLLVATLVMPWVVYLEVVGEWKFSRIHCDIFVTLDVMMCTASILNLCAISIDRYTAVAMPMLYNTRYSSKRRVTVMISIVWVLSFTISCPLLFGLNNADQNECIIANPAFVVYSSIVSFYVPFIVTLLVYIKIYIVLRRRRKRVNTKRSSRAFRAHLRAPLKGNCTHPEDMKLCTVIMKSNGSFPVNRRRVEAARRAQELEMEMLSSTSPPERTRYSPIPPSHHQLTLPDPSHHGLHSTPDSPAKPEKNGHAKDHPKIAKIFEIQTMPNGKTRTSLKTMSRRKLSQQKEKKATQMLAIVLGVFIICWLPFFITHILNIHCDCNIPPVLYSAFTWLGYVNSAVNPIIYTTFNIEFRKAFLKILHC

[7] = target: T1, 5-hydroxytryptamine receptor 6; assay: Displacement of [3H]-LSD from recombinant human 5HT6 receptor expressed in HEK293 cells measured after 1 hr by microbeta counting method; type: cell-based; method in brief: as §1
CYP2C9 = CYP2C9 (Homo sapiens, UniProt P11712); assay: Inhibition of CYP2C9 (unknown origin) assessed as residual activity at 25 uM using beetle D-luciferin as substrate by CYP450-Glo assay relative to control; type: ADME; settings: CYP2C9 enzyme (unknown origin), probe beetle D-luciferin, read-out: Activity
Sequence of CYP2C9 (P11712 whole entry, canonical isoform): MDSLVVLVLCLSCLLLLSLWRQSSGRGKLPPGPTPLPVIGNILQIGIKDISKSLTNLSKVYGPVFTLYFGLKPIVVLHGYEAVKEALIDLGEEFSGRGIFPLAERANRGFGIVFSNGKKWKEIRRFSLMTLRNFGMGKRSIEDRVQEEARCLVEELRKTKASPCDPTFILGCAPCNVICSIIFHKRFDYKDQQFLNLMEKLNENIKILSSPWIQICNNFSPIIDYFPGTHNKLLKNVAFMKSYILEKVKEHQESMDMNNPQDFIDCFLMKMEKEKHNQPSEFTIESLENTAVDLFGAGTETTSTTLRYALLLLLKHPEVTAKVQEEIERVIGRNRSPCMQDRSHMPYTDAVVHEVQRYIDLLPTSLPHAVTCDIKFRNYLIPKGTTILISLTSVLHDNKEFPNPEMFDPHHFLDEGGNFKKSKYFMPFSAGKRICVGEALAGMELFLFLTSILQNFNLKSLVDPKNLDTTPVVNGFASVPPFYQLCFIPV
Method in brief: (§2)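 Luminescent P450-Glo assays for CYP3A4, CYP2D6 and CYP2C9 run per the kit protocol. Triplicate wells, final concentrations 0.01–25 μM, same across all three isoforms. Activity given as % of control.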

Cytochrome P450 3A4 = Cytochrome P450 3A4 (Homo sapiens, UniProt P08684); assay: Inhibition of CYP3A4 (unknown origin) using beetle D-luciferin as substrate by CYP450-Glo assay; type: ADME
Sequence of Cytochrome P450 3A4 (P08684 whole entry): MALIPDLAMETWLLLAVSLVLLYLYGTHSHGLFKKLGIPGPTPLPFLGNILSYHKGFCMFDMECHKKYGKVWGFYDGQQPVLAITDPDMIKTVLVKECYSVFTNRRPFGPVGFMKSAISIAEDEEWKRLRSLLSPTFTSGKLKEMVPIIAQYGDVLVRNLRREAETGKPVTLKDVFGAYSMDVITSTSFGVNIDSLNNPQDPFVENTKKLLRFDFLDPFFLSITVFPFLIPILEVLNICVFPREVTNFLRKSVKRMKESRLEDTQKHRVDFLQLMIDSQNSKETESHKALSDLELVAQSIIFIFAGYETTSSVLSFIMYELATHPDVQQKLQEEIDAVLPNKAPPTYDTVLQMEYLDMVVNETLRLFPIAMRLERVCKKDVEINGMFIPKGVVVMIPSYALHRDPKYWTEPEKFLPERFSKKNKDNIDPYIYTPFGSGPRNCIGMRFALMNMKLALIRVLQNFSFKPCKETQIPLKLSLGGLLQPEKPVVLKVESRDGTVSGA

[8] = Drug metabolism in human liver microsomes measured after 120 mins in presence of NADPH generating system by UPLC analysis; type: ADME, Microsome
Method in brief: (§3)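 Incubation with human, rat or mouse liver microsomes for 120 min at 37 °C with an NADPH regeneration system. Reaction mixtures analysed by UPLC for metabolites and % substrate metabolized.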

P-glycoprotein (ABCB1) = P-glycoprotein (ABCB1) (Homo sapiens, UniProt P08183); assay: Inhibition of recombinant human membrane bound Pgp assessed as basal ATP consumption at 100 uM after 40 mins by Pgp-Glo luminescence assay relative to control; parameters: scale not given: the % may be the effect or the level left; settings: read-out: Activity
Sequence of P-glycoprotein (ABCB1) (P08183 whole entry): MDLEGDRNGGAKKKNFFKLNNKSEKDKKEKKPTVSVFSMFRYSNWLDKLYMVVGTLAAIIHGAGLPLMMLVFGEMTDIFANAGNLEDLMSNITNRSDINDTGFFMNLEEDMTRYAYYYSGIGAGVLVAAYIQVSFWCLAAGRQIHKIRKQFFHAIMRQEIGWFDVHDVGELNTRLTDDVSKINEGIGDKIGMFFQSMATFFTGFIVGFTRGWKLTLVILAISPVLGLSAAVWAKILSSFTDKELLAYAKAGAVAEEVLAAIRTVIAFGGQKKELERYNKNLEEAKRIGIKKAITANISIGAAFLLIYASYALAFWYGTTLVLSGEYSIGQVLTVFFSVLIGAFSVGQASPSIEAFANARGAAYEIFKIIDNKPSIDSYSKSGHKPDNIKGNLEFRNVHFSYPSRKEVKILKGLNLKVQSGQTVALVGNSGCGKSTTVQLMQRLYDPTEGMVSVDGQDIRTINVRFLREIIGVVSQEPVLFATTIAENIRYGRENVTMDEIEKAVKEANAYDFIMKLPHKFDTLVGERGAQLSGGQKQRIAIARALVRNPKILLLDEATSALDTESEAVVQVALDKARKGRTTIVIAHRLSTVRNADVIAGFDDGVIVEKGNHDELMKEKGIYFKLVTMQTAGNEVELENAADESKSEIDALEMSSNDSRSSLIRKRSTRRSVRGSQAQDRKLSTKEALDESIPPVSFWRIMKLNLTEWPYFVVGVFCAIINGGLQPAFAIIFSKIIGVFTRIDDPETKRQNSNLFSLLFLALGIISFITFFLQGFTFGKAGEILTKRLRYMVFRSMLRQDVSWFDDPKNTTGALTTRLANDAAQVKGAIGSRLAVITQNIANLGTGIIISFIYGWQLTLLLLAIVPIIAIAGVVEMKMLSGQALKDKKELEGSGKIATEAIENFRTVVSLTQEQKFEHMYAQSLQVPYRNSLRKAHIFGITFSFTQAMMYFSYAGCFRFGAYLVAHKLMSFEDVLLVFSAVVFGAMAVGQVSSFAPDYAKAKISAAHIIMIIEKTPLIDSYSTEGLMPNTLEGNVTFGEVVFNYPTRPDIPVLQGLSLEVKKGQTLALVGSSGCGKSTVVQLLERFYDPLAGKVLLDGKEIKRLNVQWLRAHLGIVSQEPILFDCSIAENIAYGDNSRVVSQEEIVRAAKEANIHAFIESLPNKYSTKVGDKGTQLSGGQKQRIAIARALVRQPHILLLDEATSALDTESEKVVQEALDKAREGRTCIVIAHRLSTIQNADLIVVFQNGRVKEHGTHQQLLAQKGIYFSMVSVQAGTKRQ
Method in brief: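 Pgp-Glo luminescence assay measuring Pgp ATP consumption. Compounds incubated with Pgp membranes at 100 μM for 40 min at 37 °C in triplicate. Na3VO4 (100 μM) used as reference inhibitor and verapamil (200 μM) as stimulator; basal activity taken as the vanadate-versus-untreated signal difference.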

[9] = Mutagenicity in Salmonella typhimurium TA100 assessed as revertant colonies at 10 uM by Ames test; type: toxicity; settings: salmonella enterica subsp. enterica serovar typhimurium
Method in brief: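 Ames microplate fluctuation assay with S. typhimurium TA100 in 384-well format, run in triplicate. Medium control baseline defined as mean revertants in growth medium + 1% DMSO plus one SD. Positive wells counted; a 2-fold increase over baseline flagged as a mutagen alert.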

Homo sapiens = species on record: Homo sapiens; assay: Selectivity ratio of Ki for displacement of [3H]-8-OH-DPAT from recombinant human 5HT1A receptor expressed in HEK293 cell membranes to Ki for displacement of [3H]-5-CT from recombinant human 5HT7b receptor expressed in HEK293 cell membranes
[10] = Drug metabolism in mouse liver microsomes measured after 120 mins in presence of NADPH generating system by UPLC analysis; type: ADME, Microsome; settings: read-out: Drug metabolism; method in brief: as §3
CYP2D6 = CYP2D6 (Homo sapiens, UniProt P10635); assay: Inhibition of CYP2D6 (unknown origin) assessed as residual activity at 10 uM using beetle D-luciferin as substrate by CYP450-Glo assay relative to control; type: ADME; settings: CYP2D6 enzyme (unknown origin), probe beetle D-luciferin, read-out: Activity; method in brief: as §2
Sequence of CYP2D6 (P10635 whole entry): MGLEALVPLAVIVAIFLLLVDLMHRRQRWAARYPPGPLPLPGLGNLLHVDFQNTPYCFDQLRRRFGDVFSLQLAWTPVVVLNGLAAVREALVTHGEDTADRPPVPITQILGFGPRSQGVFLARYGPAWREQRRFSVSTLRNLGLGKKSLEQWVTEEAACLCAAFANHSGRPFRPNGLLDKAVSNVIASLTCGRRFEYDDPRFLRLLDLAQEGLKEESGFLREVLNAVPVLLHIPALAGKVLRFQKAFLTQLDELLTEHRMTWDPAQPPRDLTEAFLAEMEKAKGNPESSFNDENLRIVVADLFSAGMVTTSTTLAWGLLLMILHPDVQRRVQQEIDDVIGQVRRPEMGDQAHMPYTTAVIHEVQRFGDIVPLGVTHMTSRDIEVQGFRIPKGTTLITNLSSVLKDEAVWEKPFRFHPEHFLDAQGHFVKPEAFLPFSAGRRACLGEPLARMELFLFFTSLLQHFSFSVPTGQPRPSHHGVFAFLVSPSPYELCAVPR

Cytochrome P450 2D6 = Cytochrome P450 2D6 (Homo sapiens, UniProt P10635); assay: Inhibition of CYP2D6 (unknown origin) using beetle D-luciferin as substrate by CYP450-Glo assay; type: ADME
Sequence of Cytochrome P450 2D6 (P10635 whole entry): as above

[11] = Drug metabolism in rat liver microsomes measured after 120 mins in presence of NADPH generating system by UPLC analysis; type: ADME, Microsome; method in brief: as §3
CYP3A4 = CYP3A4 (Homo sapiens, UniProt P08684); assay: Inhibition of CYP3A4 (unknown origin) assessed as residual activity at 10 uM using beetle D-luciferin as substrate by CYP450-Glo assay relative to control; type: ADME; settings: CYP3A4 enzyme (unknown origin), probe beetle D-luciferin, read-out: Activity; method in brief: as §2
Sequence of CYP3A4 (P08684 whole entry): as the sequence (P08684 whole entry) above

[12] = Permeability of the compound by PAMPA; type: ADME; settings: read-out: permeability
Method in brief: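 Passive permeability measured on a pre-coated PAMPA plate system. Concentrations were quantified against calibration curves made by capillary electrophoresis with diode-array detection. The permeability coefficient Pe is reported in 10^-6 cm s^-1 as mean ± SD of triplicates.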

[13] = Retention time of the compound in rat liver microsomes in presence of NADPH generating system by UPLC analysis; type: ADME, Microsome
Method in brief: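 Incubated with rat liver microsomes plus an NADPH regeneration system for 120 min at 37 °C. Reaction mixtures were analysed by UPLC to detect metabolites and their retention times.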

[14] = liver microsomes, read-out: Drug metabolism

T1 sequence (P50406 whole entry): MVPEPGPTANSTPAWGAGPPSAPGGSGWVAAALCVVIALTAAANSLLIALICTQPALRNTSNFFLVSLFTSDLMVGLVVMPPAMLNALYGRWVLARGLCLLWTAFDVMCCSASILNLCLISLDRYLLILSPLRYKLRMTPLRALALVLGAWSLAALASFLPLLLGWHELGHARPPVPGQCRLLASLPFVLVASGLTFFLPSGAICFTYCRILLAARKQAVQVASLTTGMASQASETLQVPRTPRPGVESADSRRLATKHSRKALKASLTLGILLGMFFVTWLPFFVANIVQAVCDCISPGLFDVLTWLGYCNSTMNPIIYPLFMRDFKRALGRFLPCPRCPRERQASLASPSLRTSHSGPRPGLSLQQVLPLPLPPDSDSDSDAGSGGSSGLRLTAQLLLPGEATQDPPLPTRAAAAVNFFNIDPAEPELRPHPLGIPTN

Cc1nn(C)c(C)c1-c1cccc(CCN(C)C)c1
Ki [1]: > 1 µM | Ki [2]: 0.7 µM | Ki [3]: > 1 µM

N#CC(C#N)=NNc1cccc(Cl)c1 [CARBONYL CYANIDE M-CHLOROPHENYLHYDRAZONE]
Activity (HEK293): 40%

CCn1cncc1-c1c[nH]c2ccc(C(=O)OC)cc12
Ki [4]: > 10 µM | Ki [5]: > 10 µM | Ki [6]: 0.161 µM | Ki (D(2) dopamine receptor): > 10 µM | Ki [7]: 6.06 µM

Cn1cncc1-c1c[nH]c2ccc(C(N)=O)cc12
activity at 25 µM (CYP2C9): 37.2% | Ki [4]: > 10 µM | Ki [5]: 0.22 µM | IC50 (Cytochrome P450 3A4): 3.53 µM | Drug metabolism ([8]; microsomes, 2 h): Metabolite_Notdetected | activity at 40 min, 100 µM (P-glycoprotein (ABCB1)): 60% | Activity [9]: 12.3 | Ki [6]: 0.006 µM | Ratio Ki (Homo sapiens): 37 | metabolised at 2 h [10]: 9% | Ki (D(2) dopamine receptor): 5.56 µM | activity at 10 µM (CYP2D6): 55% | IC50 (Cytochrome P450 2D6): 27.6 µM | Ki [7]: 6.91 µM | Drug metabolism ([11]; microsomes, 2 h): Metabolite_Notdetected | activity at 10 µM (CYP3A4): 29.4%

NCCc1c[nH]c2ccc(C(N)=O)cc12
activity at 25 µM (CYP2C9): 78.7% | Papp [12]: 3.54 ×10⁻⁶ cm/s | metabolised at 2 h [8, 14]: 26% | activity at 40 min, 100 µM (P-glycoprotein (ABCB1)): 26.3% | Activity [9]: 4 | Retention_time [13]: 1.62 min | metabolised at 2 h [10]: 2% | activity at 10 µM (CYP2D6): 108% | metabolised at 2 h [11, 14]: 20% | activity at 10 µM (CYP3A4): 95.7%

Source: ChEMBL document CHEMBL4368858, “Search for a 5-CT alternative. In vitro and in vivo evaluation of novel pharmacological tools: 3-(1-alkyl-1H-imidazol-5-yl)-1H-indole-5-carboxamides, low-basicity 5-HT7 receptor agonists” (Medchemcomm, 2018)
